Experimental data collected from several papers.
Each line is one published result; the experiments were not run side by side. Values after ≈ are worked out from the molar mass of the structure shown.

Compound	tested on	assay	setting	quantity	value
Cc1cc(Nc2ncc(Cl)c(Nc3ccccc3S(=O)(=O)C(C)C)n2)c(OC(C)C)cc1C1CCNCC1	NCI-H2228	cell growth or viability, MTT	0.2 µg/mL, 72 h	inhibition	70.9%
Cc1ccc(C(CS(=O)(=O)c2ccccc2)=NN=C2N=C(c3ccc(Br)cc3)CS2)cc1	SK-MEL-23	cell growth or viability, MTT	25 µM, 48 h	viability	54.9%
CCCCc1cccc(-c2cnc3c(n2)CCCC3)c1	Haemonchus contortus	parasite motility	24 h, larva	IC50	32.4 µM
O=C(Nc1ccccc1-c1ccc(F)c(F)c1)c1nccnc1C(F)(F)F	Cladosporium cucumerinum	microbial growth		EC50	< 0.1 µg/mL
CCCCCc1ccc(-c2cnc3c(n2)CCCC3)cc1	Haemonchus contortus	parasite motility	72 h, larva	IC50	14.4 µM
Cc1ccc(C(CS(=O)(=O)c2ccccc2)=NNc2nc(-c3ccc(OCCCCOc4ccc(-c5csc(NN=C(CS(=O)(=O)c6ccccc6)c6ccc(C)cc6)n5)cc4)cc3)cs2)cc1	SK-MEL-23	cell growth or viability, MTT	100 µM, 48 h	viability	37.2%
CCCCOc1cccc(-c2cnc3c(n2)CCCC3)c1	Haemonchus contortus	parasite motility	24 h, larva	IC50	~49.5 µM
C[C@@H](Oc1cc(-c2cnn(C3CCNCC3)c2)cnc1N)c1c(Cl)ccc(F)c1Cl	NCI-H2228	cell growth or viability, MTT	5 µg/mL, 72 h	inhibition	85.2%
Cc1ncc([N+](=O)[O-])n1CCO	Eggerthella lenta	microbial growth, agar dilution	48 h	MIC	0.5 µg/mL (≈ 2.92 µM)
CCCCOc1ccc(-c2cnc3c(n2)CCCC3)cc1	Haemonchus contortus	parasite motility	48 h, larva	IC50	6.9 µM
O=c1[nH]c(NCc2ccc(Cl)c(Cl)c2)nc2ncn(CCN3CCOCC3)c12	Eggerthella lenta	microbial growth, agar dilution	48 h	MIC	> 32 µg/mL
Cc1ccc(C(CS(=O)(=O)c2ccccc2)=NNC2=NC(=O)C(=NNc3ccccc3)S2)cc1	SK-MEL-23	cell growth or viability, MTT	0.4 µM, 48 h	viability	50.5%
